According to ChEMBL document CHEMBL4152188, “Design, synthesis and biological evaluation of C(4) substituted monobactams as antibacterial agents against multidrug-resistant Gram-negative bacteria” (Eur J Med Chem, 2018):

Columns and labels:
Format in all cases: functional
Pseudomonas aeruginosa [1] = test: Selectivity index, ratio of MIC for against IMP-4 producing Pseudomonas aeruginosa isolate 209321 to MIC for against IMP-4 producing Pseudomonas aeruginosa isolate 209321 in presence of BPL
Escherichia coli [2] = test: Antibacterial activity against extended-spectrum beta-lactamase producing Escherichia coli isolate 212648 after 18 hrs in presence of BPL by CLSI broth microdilution method; conditions: isolate 212648, 18 h
Procedure, shortened: (§1)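 CLSI broth microdilution against clinical isolates (ESBL E. coli, KPC-2 MDR K. pneumoniae, IMP-4 MDR P. aeruginosa; five per species). Iron limitation: Mueller-Hinton broth supplemented with 16 mg/liter 2,2'-bipyridyl to complex iron and induce iron uptake systems. Read-out: MIC.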

Escherichia coli [3] = test: Antibacterial activity against extended-spectrum beta-lactamase producing Escherichia coli isolate 106342 after 18 hrs in presence of BPL by CLSI broth microdilution method; conditions: isolate 106342, 18 h; procedure, shortened: as §1
Klebsiella pneumoniae [4] = test: Antibacterial activity against KPC-2 producing Klebsiella pneumoniae isolate 212232 after 18 hrs in presence of BPL by CLSI broth microdilution method; conditions: isolate 212232, 18 h; procedure, shortened: as §1
Pseudomonas aeruginosa [5] = test: Antibacterial activity against IMP-4 producing Pseudomonas aeruginosa isolate 209321 after 18 hrs in presence of BPL by CLSI broth microdilution method; conditions: isolate 209321, 18 h; procedure, shortened: as §1
Klebsiella pneumoniae [6] = test: Antibacterial activity against KPC-2 producing Klebsiella pneumoniae isolate 212423 after 18 hrs by CLSI broth microdilution method; conditions: isolate 212423, 18 h
Pseudomonas aeruginosa [7] = test: Selectivity index, ratio of MIC for against IMP-4 producing Pseudomonas aeruginosa isolate 207272 to MIC for against IMP-4 producing Pseudomonas aeruginosa isolate 207272 in presence of BPL
Klebsiella pneumoniae [8] = test: Antibacterial activity against KPC-2 producing Klebsiella pneumoniae isolate 212229 after 18 hrs by CLSI broth microdilution method; conditions: isolate 212229, 18 h
Escherichia coli [9] = test: Selectivity index, ratio of MIC for against extended-spectrum beta-lactamase producing Escherichia coli isolate 106342 to MIC for extended-spectrum beta-lactamase producing Escherichia coli isolate 106342 in presence of BPL
Pseudomonas aeruginosa [10] = test: Antibacterial activity against IMP-4 producing Pseudomonas aeruginosa isolate 209321 after 18 hrs by CLSI broth microdilution method; conditions: isolate 209321, 18 h
Escherichia coli [11] = test: Antibacterial activity against extended-spectrum beta-lactamase producing Escherichia coli isolate 209285 after 18 hrs in presence of BPL by CLSI broth microdilution method; conditions: isolate 209285, 18 h; procedure, shortened: as §1
Klebsiella pneumoniae [12] = test: Antibacterial activity against KPC-2 producing Klebsiella pneumoniae isolate 209632 after 18 hrs by CLSI broth microdilution method; conditions: isolate 209632, 18 h
Escherichia coli [13] = test: Antibacterial activity against extended-spectrum beta-lactamase producing Escherichia coli isolate 212648 after 18 hrs by CLSI broth microdilution method; conditions: isolate 212648, 18 h
Pseudomonas aeruginosa [14] = test: Antibacterial activity against IMP-4 producing Pseudomonas aeruginosa isolate 207272 after 18 hrs by CLSI broth microdilution method; conditions: isolate 207272, 18 h
Klebsiella pneumoniae [15] = test: Antibacterial activity against KPC-2 producing Klebsiella pneumoniae isolate 209735 after 18 hrs in presence of BPL by CLSI broth microdilution method; conditions: isolate 209735, 18 h; procedure, shortened: as §1
Escherichia coli [16] = test: Antibacterial activity against extended-spectrum beta-lactamase producing Escherichia coli isolate 208687 after 18 hrs by CLSI broth microdilution method; conditions: isolate 208687, 18 h
Escherichia coli [17] = test: Antibacterial activity against Escherichia coli isolate 210737 after 18 hrs by CLSI broth microdilution method; conditions: isolate 210737, 18 h
Klebsiella pneumoniae [18] = test: Antibacterial activity against KPC-2 producing Klebsiella pneumoniae isolate 212232 after 18 hrs by CLSI broth microdilution method; conditions: isolate 212232, 18 h
Pseudomonas aeruginosa [19] = test: Antibacterial activity against IMP-4 producing Pseudomonas aeruginosa isolate 212886 after 18 hrs in presence of BPL by CLSI broth microdilution method; conditions: isolate 212886, 18 h; procedure, shortened: as §1
Pseudomonas aeruginosa [20] = test: Antibacterial activity against IMP-4 producing Pseudomonas aeruginosa isolate 212886 after 18 hrs by CLSI broth microdilution method; conditions: isolate 212886, 18 h
Escherichia coli [21] = test: Antibacterial activity against extended-spectrum beta-lactamase producing Escherichia coli isolate 209285 after 18 hrs by CLSI broth microdilution method; conditions: isolate 209285, 18 h
Pseudomonas aeruginosa [22] = test: Antibacterial activity against IMP-4 producing Pseudomonas aeruginosa isolate 209471 after 18 hrs in presence of BPL by CLSI broth microdilution method; conditions: isolate 209471, 18 h; procedure, shortened: as §1
Pseudomonas aeruginosa [23] = test: Selectivity index, ratio of MIC for against IMP-4 producing Pseudomonas aeruginosa isolate 209471 to MIC for against IMP-4 producing Pseudomonas aeruginosa isolate 209471 in presence of BPL
Escherichia coli [24] = test: Antibacterial activity against extended-spectrum beta-lactamase producing Escherichia coli isolate 106342 after 18 hrs by CLSI broth microdilution method; conditions: isolate 106342, 18 h
Pseudomonas aeruginosa [25] = test: Antibacterial activity against IMP-4 producing Pseudomonas aeruginosa isolate 209471 after 18 hrs by CLSI broth microdilution method; conditions: isolate 209471, 18 h
Pseudomonas aeruginosa [26] = test: Antibacterial activity against IMP-4 producing Pseudomonas aeruginosa isolate 207272 after 18 hrs in presence of BPL by CLSI broth microdilution method; conditions: isolate 207272, 18 h; procedure, shortened: as §1
Escherichia coli [27] = test: Antibacterial activity against extended-spectrum beta-lactamase producing Escherichia coli isolate 208687 after 18 hrs in presence of BPL by CLSI broth microdilution method; conditions: isolate 208687, 18 h; procedure, shortened: as §1
Pseudomonas aeruginosa [28] = test: Antibacterial activity against IMP-4 producing Pseudomonas aeruginosa isolate 208247 after 18 hrs by CLSI broth microdilution method; conditions: isolate 208247, 18 h
Klebsiella pneumoniae [29] = test: Antibacterial activity against KPC-2 producing Klebsiella pneumoniae isolate 212423 after 18 hrs in presence of BPL by CLSI broth microdilution method; conditions: isolate 212423, 18 h; procedure, shortened: as §1
Pseudomonas aeruginosa [30] = test: Selectivity index, ratio of MIC for against IMP-4 producing Pseudomonas aeruginosa isolate 208247 to MIC for against IMP-4 producing Pseudomonas aeruginosa isolate 208247 in presence of BPL
Pseudomonas aeruginosa [31] = test: Antibacterial activity against IMP-4 producing Pseudomonas aeruginosa isolate 208247 after 18 hrs in presence of BPL by CLSI broth microdilution method; conditions: isolate 208247, 18 h; procedure, shortened: as §1
Klebsiella pneumoniae [32] = test: Antibacterial activity against KPC-2 producing Klebsiella pneumoniae isolate 209735 after 18 hrs by CLSI broth microdilution method; conditions: isolate 209735, 18 h
Escherichia coli [33] = test: Antibacterial activity against Escherichia coli isolate 210737 after 18 hrs in presence of BPL by CLSI broth microdilution method; conditions: isolate 210737, 18 h; procedure, shortened: as §1
Pseudomonas aeruginosa [34] = test: Selectivity index, ratio of MIC for against IMP-4 producing Pseudomonas aeruginosa isolate 212886 to MIC for against IMP-4 producing Pseudomonas aeruginosa isolate 212886 in presence of BPL
Klebsiella pneumoniae [35] = test: Antibacterial activity against KPC-2 producing Klebsiella pneumoniae isolate 209632 after 18 hrs in presence of BPL by CLSI broth microdilution method; conditions: isolate 209632, 18 h; procedure, shortened: as §1
Klebsiella pneumoniae [36] = test: Antibacterial activity against KPC-2 producing Klebsiella pneumoniae isolate 212229 after 18 hrs in presence of BPL by CLSI broth microdilution method; conditions: isolate 212229, 18 h; procedure, shortened: as §1
Escherichia coli [37] = test: Selectivity index, ratio of MIC for against Escherichia coli isolate 210737 to MIC for Escherichia coli isolate 210737 in presence of BPL
Klebsiella pneumoniae [38] = test: Selectivity index, ratio of MIC for against KPC-2 producing Klebsiella pneumoniae isolate 209632 to MIC for against KPC-2 producing Klebsiella pneumoniae isolate 209632 in presence of BPL
Escherichia coli [39] = test: Selectivity index, ratio of MIC for against extended-spectrum beta-lactamase producing Escherichia coli isolate 208687 to MIC for extended-spectrum beta-lactamase producing Escherichia coli isolate 208687 in presence of BPL
Klebsiella pneumoniae [40] = test: Selectivity index, ratio of MIC for against KPC-2 producing Klebsiella pneumoniae isolate 212232 to MIC for against KPC-2 producing Klebsiella pneumoniae isolate 212232 in presence of BPL
Escherichia coli [41] = test: Selectivity index, ratio of MIC for against extended-spectrum beta-lactamase producing Escherichia coli isolate 212648 to MIC for extended-spectrum beta-lactamase producing Escherichia coli isolate 212648 in presence of BPL
Escherichia coli [42] = test: Selectivity index, ratio of MIC for against extended-spectrum beta-lactamase producing Escherichia coli isolate 209285 to MIC for extended-spectrum beta-lactamase producing Escherichia coli isolate 209285 in presence of BPL
Klebsiella pneumoniae [43] = test: Selectivity index, ratio of MIC for against KPC-2 producing Klebsiella pneumoniae isolate 212229 to MIC for against KPC-2 producing Klebsiella pneumoniae isolate 212229 in presence of BPL
Klebsiella pneumoniae [44] = test: Selectivity index, ratio of MIC for against KPC-2 producing Klebsiella pneumoniae isolate 212423 to MIC for against KPC-2 producing Klebsiella pneumoniae isolate 212423 in presence of BPL
Klebsiella pneumoniae [45] = test: Selectivity index, ratio of MIC for against KPC-2 producing Klebsiella pneumoniae isolate 209735 to MIC for against KPC-2 producing Klebsiella pneumoniae isolate 209735 in presence of BPL

C#CC1[C@H](NC(=O)/C(=N\OC(c2cc(=O)c(O)cn2O)C(C)C)c2csc(N)n2)C(=O)N1S(=O)(=O)O (some centres undefined)
1 - 2: Selectivity Index (Pseudomonas aeruginosa [7]) | Selectivity Index (Pseudomonas aeruginosa [23]) | Selectivity Index (Pseudomonas aeruginosa [34])
32 µg/mL: MIC (Pseudomonas aeruginosa [31])
> 64 µg/mL: MIC (Escherichia coli [2]) | MIC (Klebsiella pneumoniae [4]) | MIC (Klebsiella pneumoniae [6]) | MIC (Klebsiella pneumoniae [8]) | MIC (Escherichia coli [11]) | MIC (Klebsiella pneumoniae [12]) | MIC (Escherichia coli [13]) | MIC (Pseudomonas aeruginosa [14]) | MIC (Klebsiella pneumoniae [15]) | MIC (Escherichia coli [16]) | MIC (Escherichia coli [17]) | MIC (Klebsiella pneumoniae [18]) | MIC (Pseudomonas aeruginosa [19]) | MIC (Pseudomonas aeruginosa [20]) | MIC (Escherichia coli [21]) | MIC (Pseudomonas aeruginosa [22]) | MIC (Pseudomonas aeruginosa [25]) | MIC (Pseudomonas aeruginosa [26]) | MIC (Escherichia coli [27]) | MIC (Klebsiella pneumoniae [29]) | MIC (Klebsiella pneumoniae [32]) | MIC (Escherichia coli [33]) | MIC (Klebsiella pneumoniae [35]) | MIC (Klebsiella pneumoniae [36])
64 µg/mL: MIC (Escherichia coli [3]) | MIC (Pseudomonas aeruginosa [5]) | MIC (Pseudomonas aeruginosa [10]) | MIC (Escherichia coli [24]) | MIC (Pseudomonas aeruginosa [28])
1: Selectivity Index (Pseudomonas aeruginosa [1]) | Selectivity Index (Escherichia coli [9])
2: Selectivity Index (Pseudomonas aeruginosa [30])

CC(C)C(O/N=C(\C(=O)N[C@@H]1C(=O)N(S(=O)(=O)O)[C@@H]1CN1CCNCC1)c1csc(N)n1)c1cc(=O)c(O)cn1O (some centres undefined)
32 µg/mL: MIC (Pseudomonas aeruginosa [5]) | MIC (Pseudomonas aeruginosa [10])
1 µg/mL: MIC (Escherichia coli [3]) | MIC (Escherichia coli [17]) | MIC (Escherichia coli [27]) | MIC (Escherichia coli [33])
4 µg/mL: MIC (Klebsiella pneumoniae [6]) | MIC (Klebsiella pneumoniae [18])
2 µg/mL: MIC (Klebsiella pneumoniae [8]) | MIC (Escherichia coli [13]) | MIC (Escherichia coli [16]) | MIC (Escherichia coli [21]) | MIC (Escherichia coli [24]) | MIC (Klebsiella pneumoniae [29]) | MIC (Klebsiella pneumoniae [36])
0.5 µg/mL: MIC (Escherichia coli [2]) | MIC (Klebsiella pneumoniae [4]) | MIC (Escherichia coli [11])
1 - 8: Selectivity Index (Klebsiella pneumoniae [38]) | Selectivity Index (Klebsiella pneumoniae [45])
64 µg/mL: MIC (Pseudomonas aeruginosa [14]) | MIC (Pseudomonas aeruginosa [22]) | MIC (Pseudomonas aeruginosa [25]) | MIC (Pseudomonas aeruginosa [26])
2: Selectivity Index (Escherichia coli [39]) | Selectivity Index (Escherichia coli [9]) | Selectivity Index (Klebsiella pneumoniae [44])
8: Selectivity Index (Klebsiella pneumoniae [40])
4: Selectivity Index (Escherichia coli [41]) | Selectivity Index (Escherichia coli [42])
> 64 µg/mL: MIC (Klebsiella pneumoniae [12]) | MIC (Klebsiella pneumoniae [15]) | MIC (Pseudomonas aeruginosa [19]) | MIC (Pseudomonas aeruginosa [20]) | MIC (Pseudomonas aeruginosa [28]) | MIC (Pseudomonas aeruginosa [31]) | MIC (Klebsiella pneumoniae [32]) | MIC (Klebsiella pneumoniae [35])
1: Selectivity Index (Pseudomonas aeruginosa [1]) | Selectivity Index (Escherichia coli [37]) | Selectivity Index (Pseudomonas aeruginosa [7]) | Selectivity Index (Pseudomonas aeruginosa [23]) | Selectivity Index (Klebsiella pneumoniae [43])
